Measured values published in ChEMBL document CHEMBL4028909, “Discovery of an Orally Bioavailable Benzofuran Analogue That Serves as a β-Amyloid Aggregation Inhibitor for the Potential Treatment of Alzheimer's Disease” (J Med Chem, 2018).
The source made the active and inactive calls. No cut-off for these calls is given here.

Columns and labels:
Cytochrome P450 2C8 = target: T1, Cytochrome P450 2C8 (Homo sapiens, UniProt P10632); assay: Inhibition of CYP2C8 in human liver microsomes preincubated for 5 mins followed by addition of NADPH generating system measured after 20 mins by LC-MS/MS analysis; type: ADME
T1 sequence (P10632 whole entry): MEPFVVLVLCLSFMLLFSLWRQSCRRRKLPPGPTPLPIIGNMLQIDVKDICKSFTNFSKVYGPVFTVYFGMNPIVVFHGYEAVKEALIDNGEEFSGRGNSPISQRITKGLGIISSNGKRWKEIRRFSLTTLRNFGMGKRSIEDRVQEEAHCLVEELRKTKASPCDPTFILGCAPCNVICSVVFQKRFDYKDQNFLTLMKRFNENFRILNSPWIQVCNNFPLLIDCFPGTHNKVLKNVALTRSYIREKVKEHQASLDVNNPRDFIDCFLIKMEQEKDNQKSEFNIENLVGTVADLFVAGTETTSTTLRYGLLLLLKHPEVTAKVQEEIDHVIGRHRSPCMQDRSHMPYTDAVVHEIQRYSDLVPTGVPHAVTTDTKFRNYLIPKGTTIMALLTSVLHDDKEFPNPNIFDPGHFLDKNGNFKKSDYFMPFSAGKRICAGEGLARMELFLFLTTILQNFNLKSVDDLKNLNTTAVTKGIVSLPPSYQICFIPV
Outline: (§1)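 Inhibition of each CYP isozyme (1A2, 2A6, 2C8, 2C9, 2C19, 2D6, 3A4) was measured in human liver microsomes. IC50 values were reported in μM.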

[1] = Cmax in mouse at 30 mg/kg, po; type: ADME, organism-based; design: dose 30 mg/kg, route oral; conditions: in vivo
Outline: (§2)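 Mice received a single dose of 3 mg/kg i.v. or 3, 10 or 30 mg/kg orally. Plasma concentration-time profiles were analysed for AUC from zero to infinity and to the last measured time (hr*ng/mL), Cmax (ng/mL, C0 after i.v.), Tmax and terminal half-life (hr), and oral bioavailability (%).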

[2] = target: Amyloid-beta precursor protein (Homo sapiens) (UniProt P05067); assay: Inhibition of HFIP-pretreated amyloid beta (1 to 42) (unknown origin) aggregation after 1 hr by transmission electron microscopic method
[3] = Terminal half life in mouse at 3 mg/kg, po; type: ADME, organism-based; conditions: in vivo, read-out: beta t1/2 (converted)
Outline: (§3)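 Mouse pharmacokinetics: single i.v. dose of 3 mg/kg, or oral doses of 3, 10 and 30 mg/kg. Plasma concentration–time curves gave T1/2 (terminal, hr), Tmax (hr), Cmax, AUC and bioavailability (%).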

[4] = Ratio of AUC in ICR mouse brain to AUC in ICR mouse plasma at 10 mg/kg, po measured at 0.333 hrs; type: ADME, organism-based; conditions: read-out: Ratio AUC
Outline: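 ICR mice (n=3) given a single oral dose of 10 mg/kg. Brain and plasma were sampled over nine hours, at 0.333, 1, 3, 6 and 9 h. Kp was calculated as AUC_brain/AUC_plasma.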

[5] = Clearance in iv dosed monkey; type: ADME, organism-based, Macaca mulatta; conditions: rhesus monkey, in vivo
[6] = Cmax in mouse at 3 mg/kg, po; type: ADME, organism-based; design: dose 3 mg/kg, route oral; conditions: in vivo; outline: as §2
Mus musculus [7] = assay: Reversal of cognitive deficit in amyloid beta (1 to 42)-treated Alzheimer's disease ICR mouse model assessed as increase in spatial memory function by measuring spontaneous alternation at 10 mg/kg, po administered for 3 consecutive days by Y maze test relative to control; type: functional
Outline: (§4)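 Acute AD model: preformed Aβ aggregates injected directly into the brains of normal mice to induce acute neurotoxicity. Compound given orally for three consecutive days, then the Y-maze was run. Read-out is percentage of spontaneous alternation, compared against normal and vehicle-treated mice.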

[8] = Oral bioavailability in monkey; type: ADME, organism-based, Macaca mulatta; conditions: rhesus monkey, in vivo
Mus musculus [9] = assay: Reversal of cognitive deficit in double APP/PS1 transgenic Alzheimer's disease mouse model assessed as increase in spatial memory function by measuring spontaneous alternation at 30 mg/kg, po qd administered for 8 weeks by Y maze test (reference value: 52.64 +/- 4.15%); type: functional
Outline: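 APP/PS1 double transgenic mice, 29 weeks old, dosed orally once daily at 30 or 100 mg/kg for eight weeks. Y-maze spontaneous alternation (%) was then measured against vehicle-treated mice, and mice were watched for apparent toxicity.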

[10] = Terminal half life in mouse at 3 mg/kg, iv; type: ADME, organism-based; conditions: in vivo, read-out: beta t1/2 (converted); outline: as §3
[11] = Oral bioavailability in mouse at 10 mg/kg; type: ADME, organism-based; conditions: in vivo; outline: as §2
[12] = Oral bioavailability in mouse at 30 mg/kg; type: ADME, organism-based; conditions: in vivo; outline: as §2
[13] = Terminal half life in mouse at 10 mg/kg, po; type: ADME, organism-based; conditions: in vivo, read-out: beta t1/2 (converted); outline: as §3
Cytochrome P450 3A4 = Cytochrome P450 3A4 (Homo sapiens, UniProt P08684); assay: Inhibition of CYP3A4 in human liver microsomes preincubated for 5 mins followed by addition of NADPH generating system measured after 20 mins by LC-MS/MS analysis; type: ADME; outline: as §1
[14] = Terminal half life in mouse at 30 mg/kg, po; type: ADME, organism-based; conditions: in vivo, read-out: beta t1/2 (converted); outline: as §3
HT-22 [15] = assay: Neuroprotective activity against amyloid beta-induced toxicity in mouse HT22 cells assessed as increase in cell viability preincubated for 1 hr followed by amyloid beta challenge measured after 18 hrs by MTT assay; type: functional, cell-based
Outline: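 Mouse hippocampal HT22 cells were treated with compound at several concentrations and then exposed to preformed Aβ aggregates made from 25 μM monomeric Aβ. Viability was read by MTT and scaled between untreated cells and Aβ-only cells. Mean±SD of three independent experiments; one-way ANOVA with Dunnett test.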

[16] = Clearance in iv dosed rat; type: ADME, organism-based; conditions: in vivo
[17] = Half-life in po dosed monkey; conditions: rhesus monkey, in vivo
Mus musculus [18] = assay: Reversal of cognitive deficit in amyloid beta (1 to 42)-treated Alzheimer's disease ICR mouse model assessed as increase in spatial memory function by measuring spontaneous alternation at 1 mg/kg, po administered for 3 consecutive days by Y maze test relative to control; type: functional; outline: as §4
[19] = Oral bioavailability in ICR mouse; type: ADME, organism-based; conditions: in vivo
[20] = Cmax in po dosed monkey; type: ADME, organism-based, Macaca mulatta; design: route oral; conditions: rhesus monkey, in vivo
HT-22 [21] = assay: Cytotoxicity against mouse HT22 cells assessed as effect on cell viability at 1.25 to 10 uM after 18 hrs by MTT assay; type: cell-based; conditions: ht-22, 18 h
Outline: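 Mouse HT22 cells were treated with compound alone at the stated concentrations, without Aβ aggregates. Viability was read by MTT.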

[22] = Oral bioavailability in rat; type: ADME, organism-based; conditions: in vivo
Mus musculus [23] = assay: Antiamyloidogenic activity in po dosed double APP/PS1 transgenic Alzheimer's disease mouse model assessed as decrease in amyloid beta (1 to 40) levels in brain administered as qd for 8 weeks by sandwich ELISA; type: functional, organism-based
Outline: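 APP/PS1 mice, 29 weeks old, were dosed orally once daily for eight weeks at 30 or 100 mg/kg, with a vehicle group. Brain tissue was homogenized and amyloid fibrils were solubilized to monomers. Aβ1-40 and Aβ1-42 were then quantified by immunoassay with antibodies specific to monomeric Aβ.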

[24] = AUClast in mouse at 10 mg/kg, po; type: ADME, organism-based; design: dose 10 mg/kg, route oral, time 0 - last; conditions: in vivo; outline: as §2
Cytochrome P450 2D6 = Cytochrome P450 2D6 (Homo sapiens, UniProt P10635); assay: Inhibition of CYP2D6 in human liver microsomes preincubated for 5 mins followed by addition of NADPH generating system measured after 20 mins by LC-MS/MS analysis; type: ADME; outline: as §1
[25] = Tmax in mouse at 3 mg/kg, po; type: ADME, organism-based; conditions: in vivo; outline: as §3

Cytochrome P450 3A4, sequence (P08684 whole entry): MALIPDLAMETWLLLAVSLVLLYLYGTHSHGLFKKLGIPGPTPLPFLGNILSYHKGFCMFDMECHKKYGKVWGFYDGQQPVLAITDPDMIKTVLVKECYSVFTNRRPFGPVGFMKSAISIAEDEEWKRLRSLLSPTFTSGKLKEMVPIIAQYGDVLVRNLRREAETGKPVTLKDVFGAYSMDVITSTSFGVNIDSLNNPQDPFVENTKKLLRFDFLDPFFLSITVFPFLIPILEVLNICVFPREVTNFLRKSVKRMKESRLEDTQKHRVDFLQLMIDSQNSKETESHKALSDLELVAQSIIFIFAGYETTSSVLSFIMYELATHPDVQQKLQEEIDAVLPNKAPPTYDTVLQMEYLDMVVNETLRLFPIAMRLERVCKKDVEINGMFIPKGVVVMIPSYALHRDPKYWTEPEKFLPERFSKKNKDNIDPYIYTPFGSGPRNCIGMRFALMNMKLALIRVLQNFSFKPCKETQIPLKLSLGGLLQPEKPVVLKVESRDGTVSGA
Cytochrome P450 2D6, sequence (P10635 whole entry): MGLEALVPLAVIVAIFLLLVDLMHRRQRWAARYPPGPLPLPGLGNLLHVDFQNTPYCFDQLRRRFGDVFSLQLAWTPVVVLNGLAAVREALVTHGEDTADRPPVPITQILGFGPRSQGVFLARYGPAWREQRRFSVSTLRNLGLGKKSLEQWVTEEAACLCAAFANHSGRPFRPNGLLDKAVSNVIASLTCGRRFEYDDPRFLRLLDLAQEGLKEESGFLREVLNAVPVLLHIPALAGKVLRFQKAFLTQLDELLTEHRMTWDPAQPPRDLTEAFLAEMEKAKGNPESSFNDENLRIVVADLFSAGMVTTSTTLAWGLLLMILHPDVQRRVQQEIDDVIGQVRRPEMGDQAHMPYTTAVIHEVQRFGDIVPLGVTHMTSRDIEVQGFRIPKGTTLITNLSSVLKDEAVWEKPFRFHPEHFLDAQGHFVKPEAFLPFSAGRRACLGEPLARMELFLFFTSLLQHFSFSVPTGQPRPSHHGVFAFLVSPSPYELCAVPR
Amyloid-beta precursor protein (Homo sapiens), sequence (P05067 whole entry): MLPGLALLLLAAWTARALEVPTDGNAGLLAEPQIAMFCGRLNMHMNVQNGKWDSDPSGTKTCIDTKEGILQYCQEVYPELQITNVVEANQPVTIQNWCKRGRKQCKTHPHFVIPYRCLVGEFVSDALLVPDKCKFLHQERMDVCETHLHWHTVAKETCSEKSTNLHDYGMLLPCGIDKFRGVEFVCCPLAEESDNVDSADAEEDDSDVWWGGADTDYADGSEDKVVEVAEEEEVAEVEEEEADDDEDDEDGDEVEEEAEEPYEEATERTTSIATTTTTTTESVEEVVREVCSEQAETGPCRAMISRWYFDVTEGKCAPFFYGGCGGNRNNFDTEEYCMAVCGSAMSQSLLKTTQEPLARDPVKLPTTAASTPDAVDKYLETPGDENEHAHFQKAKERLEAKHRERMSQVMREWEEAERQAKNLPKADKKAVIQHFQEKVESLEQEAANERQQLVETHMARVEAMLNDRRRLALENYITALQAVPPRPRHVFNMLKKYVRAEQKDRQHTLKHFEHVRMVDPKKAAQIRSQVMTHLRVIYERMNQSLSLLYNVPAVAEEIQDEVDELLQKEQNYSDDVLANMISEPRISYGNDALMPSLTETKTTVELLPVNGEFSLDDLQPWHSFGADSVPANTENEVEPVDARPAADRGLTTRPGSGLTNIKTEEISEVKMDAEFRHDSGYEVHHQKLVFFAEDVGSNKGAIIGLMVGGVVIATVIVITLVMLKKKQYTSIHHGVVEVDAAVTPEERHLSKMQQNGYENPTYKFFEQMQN

IC50 (Cytochrome P450 2C8): 31.4 µM
Cmax [1]: 1700 ng/mL
inhibition [2]: Active
half-life [3]: 2 h
Kp at 0.333 h [4]: 1.2
clearance [5]: 7 mL/min/kg
Cmax [6]: 102 ng/mL
bioavailability [8]: 70%
half-life [10]: 1.4 h
bioavailability [11]: 51.9%
bioavailability [12]: 79.1%
half-life [13]: 1.6 h
IC50 (Cytochrome P450 3A4): > 50 µM
half-life [14]: 3.3 h
clearance [16]: 33 mL/min/kg
t1/2 [17]: 12.9 h
bioavailability [19]: 83.3%
Cmax [20]: 969 ng/mL
bioavailability [22]: 51%
AUC(0-t) [24]: 2240 ng·h/mL
IC50 (Cytochrome P450 2D6): > 50 µM
Tmax [25]: 0.7 h
Compound: COCCCc1ccc2oc(-c3ccc(OC)c(OC)c3)cc2c1
Activity (Mus musculus [7]): 73.07%
Activity (Mus musculus [9]): 63.73%
Activity (HT-22 [15]): Dose-dependent effect
Activity (Mus musculus [18]): 71.22%
Activity (HT-22 [21]): Non-Toxic
Activity (Mus musculus [23]): Dose-dependent effect
